Results: ChEMBL document CHEMBL1153373, “Effect of ring size on conformation and biological activity of cyclic cationic antimicrobial peptides” (J Med Chem, 2009)
≈ marks a conversion by molar mass, not a printed value. Square brackets hold non-standard residues; d marks the D form. Peptide text beside a SMILES is read from it.

Tests used:
Format in all cases: functional
Enterococcus faecalis = experiment: Antimicrobial activity against Enterococcus faecalis after 24 hrs by standard microtiter dilution method
Staphylococcus aureus = experiment: Antimicrobial activity against Staphylococcus aureus after 24 hrs by standard microtiter dilution method
Streptococcus mitis = experiment: Antimicrobial activity against Streptococcus mitis after 24 hrs by standard microtiter dilution method
Corynebacterium jeikeium = experiment: Antimicrobial activity against Corynebacterium jeikeium after 24 hrs by standard microtiter dilution method
[1] = system: Acinetobacter calcoaceticus; experiment: Antimicrobial activity against Acinetobacter calcoaceticus after 24 hrs by standard microtiter dilution method
Klebsiella pneumoniae = experiment: Antimicrobial activity against Klebsiella pneumoniae after 24 hrs by standard microtiter dilution method
Serratia marcescens = experiment: Antimicrobial activity against Serratia marcescens after 24 hrs by standard microtiter dilution method
Candida albicans = experiment: Antimicrobial activity against Candida albicans after 24 hrs by standard microtiter dilution method
How it was run: (§1)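 Fungal MICs were determined by standard microtitre dilution, taken as the lowest peptide concentration inhibiting growth after 24 h incubation at 37 °C.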

Cryptococcus neoformans = experiment: Antimicrobial activity against Cryptococcus neoformans after 24 hrs by standard microtiter dilution method; how it was run: as §1
Streptococcus pneumoniae = experiment: Antimicrobial activity against Streptococcus pneumoniae after 24 hrs by standard microtiter dilution method
Enterobacter cloacae = experiment: Antimicrobial activity against Enterobacter cloacae after 24 hrs by standard microtiter dilution method
Escherichia coli = experiment: Antimicrobial activity against Escherichia coli after 24 hrs by standard microtiter dilution method
Pseudomonas aeruginosa = experiment: Antimicrobial activity against Pseudomonas aeruginosa after 24 hrs by standard microtiter dilution method
[2] = system: Stenotrophomonas maltophilia; experiment: Antimicrobial activity against Stenotrophomonas maltophilia after 24 hrs by standard microtiter dilution method
[3] = system: Staphylococcus epidermidis; experiment: Antimicrobial activity against Staphylococcus epidermidis after 24 hrs by standard microtiter dilution method
Streptococcus pyogenes = experiment: Antimicrobial activity against Streptococcus pyogenes after 24 hrs by standard microtiter dilution method

Row | SMILES | MIC (Enterococcus faecalis) | MIC (Staphylococcus aureus) | MIC (Streptococcus mitis) | MIC (Corynebacterium jeikeium) | MIC [1] | MIC (Klebsiella pneumoniae) | MIC (Serratia marcescens) | MIC (Candida albicans) | MIC (Cryptococcus neoformans) | MIC (Streptococcus pneumoniae) | MIC (Enterobacter cloacae) | MIC (Escherichia coli) | MIC (Pseudomonas aeruginosa) | MIC [2] | MIC [3] | MIC (Streptococcus pyogenes)
1 | CC(C)C[C@@H]1NC(=O)[C@H](CCCCN)NC(=O)[C@H](C(C)C)NC(=O)[C@@H]2CCCN2C(=O)[C@@H](Cc2ccc(O)cc2)NC(=O)[C@H](CC(C)C)NC(=O)[C@H](CCCCN)NC(=O)[C@H](C(C)C)NC(=O)[C@H](CCCCN)NC(=O)[C@H](CC(C)C)NC(=O)[C@H](CCCCN)NC(=O)[C@@H]2CCCN2C(=O)[C@@H](Cc2ccc(O)cc2)NC(=O)[C@H](CCCCN)NC(=O)[C@H](CCCCN)NC1=O (cyclo(VKLKK[dY]PKLKVKL[dY]P)) | 8 µg/mL (≈ 4.38 µM) | 64 µg/mL (≈ 35 µM) | 8 µg/mL (≈ 4.38 µM) | 8 µg/mL (≈ 4.38 µM) | 2 µg/mL (≈ 1.09 µM) | 8 µg/mL (≈ 4.38 µM) | 256 µg/mL (≈ 140 µM) | 64 µg/mL (≈ 35 µM) | 64 µg/mL (≈ 35 µM) |  |  |  |  |  |  | 
2 | CC(C)C[C@@H]1NC(=O)[C@H](CCCCN)NC(=O)[C@H](C(C)C)NC(=O)[C@@H]2CCCN2C(=O)[C@@H](Cc2ccc(O)cc2)NC(=O)[C@H](CC(C)C)NC(=O)[C@H](CCCCN)NC(=O)[C@H](C(C)C)NC(=O)[C@@H]2CCCN2C(=O)[C@@H](Cc2ccc(O)cc2)NC(=O)[C@H](CCCCN)NC1=O (cyclo(VKLK[dY]PVKL[dY]P)) | 32 µg/mL (≈ 24.1 µM) | 64 µg/mL (≈ 48.1 µM) |  | 2 µg/mL (≈ 1.5 µM) | 8 µg/mL (≈ 6.02 µM) | 64 µg/mL (≈ 48.1 µM) |  |  | 32 µg/mL (≈ 24.1 µM) | 8 µg/mL (≈ 6.02 µM) | 256 µg/mL (≈ 193 µM) | 64 µg/mL (≈ 48.1 µM) | 256 µg/mL (≈ 193 µM) | 64 µg/mL (≈ 48.1 µM) |  | 
3 | CC(C)C[C@@H]1NC(=O)[C@H](CCCCN)NC(=O)[C@H](C(C)C)NC(=O)[C@H](CCCCN)NC(=O)[C@H](CC(C)C)NC(=O)[C@@H]2CCCN2C(=O)[C@@H](Cc2ccc(O)cc2)NC(=O)[C@H](C(C)C)NC(=O)[C@H](CCCCN)NC(=O)[C@H](CCCCN)NC(=O)[C@H](C(C)C)NC(=O)[C@@H]2CCCN2C(=O)[C@@H](Cc2ccc(O)cc2)NC1=O (cyclo(KKV[dY]PLKVKL[dY]PV)) | 8 µg/mL (≈ 5.14 µM) |  |  |  | 2 µg/mL (≈ 1.28 µM) |  |  | 16 µg/mL (≈ 10.3 µM) |  | 0.5 µg/mL (≈ 0.321 µM) | 128 µg/mL (≈ 82.2 µM) |  |  | 16 µg/mL (≈ 10.3 µM) | 2 µg/mL (≈ 1.28 µM) | 0.5 µg/mL (≈ 0.321 µM)
4 | CC(C)C[C@@H]1NC(=O)[C@H](CCCCN)NC(=O)[C@H](C(C)C)NC(=O)[C@@H]2CCCN2C(=O)[C@@H](Cc2ccc(O)cc2)NC(=O)[C@H](CC(C)C)NC(=O)[C@H](CCCCN)NC(=O)[C@H](C(C)C)NC(=O)[C@H](CCCCN)NC(=O)[C@@H]2CCCN2C(=O)[C@@H](Cc2ccc(O)cc2)NC1=O |  | 16 µg/mL (≈ 12 µM) |  | 2 µg/mL (≈ 1.5 µM) | 8 µg/mL (≈ 6.02 µM) | 32 µg/mL (≈ 24.1 µM) | 256 µg/mL (≈ 193 µM) |  |  | 2 µg/mL (≈ 1.5 µM) | 256 µg/mL (≈ 193 µM) | 64 µg/mL (≈ 48.1 µM) |  |  |  | 
5 | CC(C)C[C@@H]1NC(=O)[C@H](CCCCN)NC(=O)[C@H](C(C)C)NC(=O)[C@@H]2CCCN2C(=O)[C@@H](Cc2ccc(O)cc2)NC(=O)[C@H](CC(C)C)NC(=O)[C@H](CCCCN)NC(=O)[C@H](C(C)C)NC(=O)[C@H](CCCCN)NC(=O)[C@H](CC(C)C)NC(=O)[C@H](CCCCN)NC(=O)[C@@H]2CCCN2C(=O)[C@@H](Cc2ccc(O)cc2)NC(=O)[C@H](C(C)C)NC(=O)[C@H](CCCCN)NC1=O (cyclo(VKLKV[dY]PKLKVKL[dY]P)) | 2 µg/mL (≈ 1.11 µM) | 2 µg/mL (≈ 1.11 µM) | 0.5 µg/mL (≈ 0.278 µM) | 2 µg/mL (≈ 1.11 µM) | 2 µg/mL (≈ 1.11 µM) | 8 µg/mL (≈ 4.45 µM) |  |  | 1 µg/mL (≈ 0.556 µM) | 0.5 µg/mL (≈ 0.278 µM) |  |  |  | 4 µg/mL (≈ 2.22 µM) |  | 0.5 µg/mL (≈ 0.278 µM)
6 | CC(C)C[C@@H]1NC(=O)[C@H](CCCCN)NC(=O)[C@H](C(C)C)NC(=O)[C@@H]2CCCN2C(=O)[C@@H](Cc2ccc(O)cc2)NC(=O)[C@H](CC(C)C)NC(=O)[C@H](CCCCN)NC(=O)[C@H](C(C)C)NC(=O)[C@H](CCCCN)NC(=O)[C@H](CC(C)C)NC(=O)[C@@H]2CCCN2C(=O)[C@@H](Cc2ccc(O)cc2)NC(=O)[C@H](C(C)C)NC1=O | 4 µg/mL (≈ 2.59 µM) | 4 µg/mL (≈ 2.59 µM) | 1 µg/mL (≈ 0.649 µM) | 4 µg/mL (≈ 2.59 µM) | 4 µg/mL (≈ 2.59 µM) |  | 256 µg/mL (≈ 166 µM) | 32 µg/mL (≈ 20.8 µM) |  | 0.5 µg/mL (≈ 0.324 µM) | 256 µg/mL (≈ 166 µM) | 64 µg/mL (≈ 41.5 µM) | 256 µg/mL (≈ 166 µM) | 32 µg/mL (≈ 20.8 µM) | 4 µg/mL (≈ 2.59 µM) | 0.5 µg/mL (≈ 0.324 µM)
7 | CC(C)C[C@@H]1NC(=O)[C@H](CCCCN)NC(=O)[C@@H]2CCCN2C(=O)[C@@H](Cc2ccc(O)cc2)NC(=O)[C@H](CCCCN)NC(=O)[C@H](C(C)C)NC(=O)[C@H](CC(C)C)NC(=O)[C@H](CCCCN)NC(=O)[C@H](C(C)C)NC(=O)[C@@H]2CCCN2C(=O)[C@@H](Cc2ccc(O)cc2)NC(=O)[C@H](CC(C)C)NC(=O)[C@H](CCCCN)NC(=O)[C@H](C(C)C)NC(=O)[C@H](CCCCN)NC1=O (cyclo(VKLVK[dY]PKLKVKL[dY]P)) | 4 µg/mL (≈ 2.22 µM) | 32 µg/mL (≈ 17.8 µM) | 4 µg/mL (≈ 2.22 µM) | 1 µg/mL (≈ 0.556 µM) |  | 8 µg/mL (≈ 4.45 µM) | 256 µg/mL (≈ 142 µM) |  |  |  | 256 µg/mL (≈ 142 µM) | 16 µg/mL (≈ 8.9 µM) |  | 8 µg/mL (≈ 4.45 µM) | 16 µg/mL (≈ 8.9 µM) | 
8 | CC(C)C[C@@H]1NC(=O)[C@H](CCCCN)NC(=O)[C@H](C(C)C)NC(=O)[C@@H]2CCCN2C(=O)[C@@H](Cc2ccc(O)cc2)NC(=O)[C@H](CC(C)C)NC(=O)[C@H](CCCCN)NC(=O)[C@H](C(C)C)NC(=O)[C@H](CCCCN)NC(=O)[C@H](CC(C)C)NC(=O)[C@H](CCCCN)NC(=O)[C@@H]2CCCN2C(=O)[C@@H](Cc2ccc(O)cc2)NC(=O)[C@H](CCCCN)NC(=O)[C@H](C(C)C)NC(=O)[C@H](CCCCN)NC1=O (cyclo(VKLKVK[dY]PKLKVKL[dY]P)) | 4 µg/mL (≈ 2.08 µM) |  |  |  | 2 µg/mL (≈ 1.04 µM) |  |  | 64 µg/mL (≈ 33.2 µM) | 64 µg/mL (≈ 33.2 µM) | 1 µg/mL (≈ 0.519 µM) | 64 µg/mL (≈ 33.2 µM) | 4 µg/mL (≈ 2.08 µM) |  |  | 2 µg/mL (≈ 1.04 µM) | 
9 | CC(C)C[C@@H]1NC(=O)[C@H](CCCCN)NC(=O)[C@H](C(C)C)NC(=O)[C@@H]2CCCN2C(=O)[C@@H](Cc2ccc(O)cc2)NC(=O)[C@H](CC(C)C)NC(=O)[C@H](CCCCN)NC(=O)[C@H](C(C)C)NC(=O)[C@H](CCCCN)NC(=O)[C@@H]2CCCN2C(=O)[C@@H](Cc2ccc(O)cc2)NC(=O)[C@H](CCCCN)NC1=O (cyclo(KLK[dY]PKVKL[dY]PV)) | 64 µg/mL (≈ 43.9 µM) | 64 µg/mL (≈ 43.9 µM) |  |  | 16 µg/mL (≈ 11 µM) | 64 µg/mL (≈ 43.9 µM) | 256 µg/mL (≈ 176 µM) |  | 16 µg/mL (≈ 11 µM) | 16 µg/mL (≈ 11 µM) | 256 µg/mL (≈ 176 µM) |  |  | 128 µg/mL (≈ 87.8 µM) | 64 µg/mL (≈ 43.9 µM) | 2 µg/mL (≈ 1.37 µM)
10 | CC(C)C[C@@H]1NC(=O)[C@H](CCCCN)NC(=O)[C@H](C(C)C)NC(=O)[C@@H]2CCCN2C(=O)[C@@H](Cc2ccc(O)cc2)NC(=O)[C@H](CC(C)C)NC(=O)[C@H](CCCCN)NC(=O)[C@H](C(C)C)NC(=O)[C@H](CCCCN)NC(=O)[C@H](CC(C)C)NC(=O)[C@@H]2CCCN2C(=O)[C@@H](Cc2ccc(O)cc2)NC(=O)[C@H](CCCCN)NC1=O (cyclo(VKLK[dY]PLKVKL[dY]P)) | 4 µg/mL (≈ 2.55 µM) | 4 µg/mL (≈ 2.55 µM) | 0.5 µg/mL (≈ 0.318 µM) | 2 µg/mL (≈ 1.27 µM) |  | 8 µg/mL (≈ 5.09 µM) |  |  |  |  |  | 16 µg/mL (≈ 10.2 µM) |  |  |  | 
11 | CC(C)C[C@@H]1NC(=O)[C@H](CCCCN)NC(=O)[C@H](C(C)C)NC(=O)[C@H](CCCCN)NC(=O)[C@@H]2CCCN2C(=O)[C@@H](Cc2ccc(O)cc2)NC(=O)[C@H](CCCCN)NC(=O)[C@H](CCCCN)NC(=O)[C@H](C(C)C)NC(=O)[C@@H]2CCCN2C(=O)[C@@H](Cc2ccc(O)cc2)NC1=O (cyclo(VKK[dY]PKVKL[dY]P)) | 256 µg/mL (≈ 190 µM) | 256 µg/mL (≈ 190 µM) | 64 µg/mL (≈ 47.6 µM) |  |  | 256 µg/mL (≈ 190 µM) | 256 µg/mL (≈ 190 µM) | 256 µg/mL (≈ 190 µM) | 128 µg/mL (≈ 95.2 µM) | 256 µg/mL (≈ 190 µM) | 256 µg/mL (≈ 190 µM) |  | 256 µg/mL (≈ 190 µM) | 256 µg/mL (≈ 190 µM) | 256 µg/mL (≈ 190 µM) | 
